# From PubChem
# GPR7 antagonist = GPR7 receptor antagonists, primary screen, cell-based, fluorescence, single concentration | Neuropeptides B/W receptor type 1 (Homo sapiens), P48145 | GPR7-expressing cells, fluorescence antagonist assay | inhibition, % at 4.4 µM | 290,000 tested, 1.1% active; in the data active means inhibition above about 16%, passing the limit was not always enough;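 further: cells stimulated with the agonist NPW; 0% = agonist with vehicle and 100% = vehicle without agonist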
# CHO parental Ca = ATP-evoked calcium signal inhibitors, parental CHO, primary screen, counter-screen for OX1R antagonist project, cell-based, fluorescence, Fluo-8 calcium dye. inhibition, % at 5.6 µM. parental CHO-K1, ATP-induced calcium, Fluo-8 fluorescence. 330,000 tested, 0.63% active;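 active means inhibition above that plate's mean sample inhibition plus 3 SD, cut at about 26% in these data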;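 further: 0% = ATP-challenged DMSO wells and 100% = DMSO wells without ATP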
#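 Material: Parental CHO cells | Reagent: ATP | Compound dosing: Single nominal dose of 5.6 µM per compound | Detection: Intracellular calcium via Fluo-8 no-wash fluorescent dye | Read-out: % inhibition of ATP-induced calcium mobilization | Benchmarks: Low control ATP plus DMSO, high control DMSO only | Replicates: Singlicate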
# OX1R antag-1 = antagonists of human orexin 1 receptor (OX1R) | Orexin/Hypocretin receptor type 1 (Homo sapiens), O43613 | OX1R-expressing cells, FRET antagonist read-out | inhibition, % at 6.6 µM | 330,000 tested, 1.8% active | AID 485270, 2010; in the data active means inhibition mostly above about 38%, no sharp cut-off; inactive means mostly below about 40%;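 further: 0% = agonist challenge alone and 100% = reference antagonist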
# Target sequence (O43613 whole entry, looked up): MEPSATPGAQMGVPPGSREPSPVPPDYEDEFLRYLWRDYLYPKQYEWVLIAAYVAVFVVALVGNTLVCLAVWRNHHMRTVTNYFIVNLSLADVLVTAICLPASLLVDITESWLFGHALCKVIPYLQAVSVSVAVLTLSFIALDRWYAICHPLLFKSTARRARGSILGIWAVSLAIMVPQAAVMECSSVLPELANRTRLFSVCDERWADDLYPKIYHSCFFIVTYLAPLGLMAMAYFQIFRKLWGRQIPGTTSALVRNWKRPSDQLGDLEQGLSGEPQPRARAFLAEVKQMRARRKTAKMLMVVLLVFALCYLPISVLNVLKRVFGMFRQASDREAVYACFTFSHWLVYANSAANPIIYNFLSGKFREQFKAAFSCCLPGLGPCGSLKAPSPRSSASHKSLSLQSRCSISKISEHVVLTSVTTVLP
# TAAR1 antagonist = human TAAR1 antagonists, primary screen, Fluo-8 calcium fluorescence, CHO RD-HGA16 cells; Trace amine-associated receptor 1 (Homo sapiens), Q96RJ0; inhibition, % at 3 µM; AID 624466, 2012; 360,000 tested, 1.5% active; antagonist;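 active means inhibition above a per-plate cutoff, the mean inhibition of test compounds on that plate plus 3 SD, cut at about 49% in these data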;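 further: 0% = DMSO plus EC80 beta-PEA response and 100% = DMSO alone without agonist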
#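 Assay system: RD-HGA16 CHO cells with stable hTAAR1 and Gα16 / Reagent: EC80 β-phenethylamine stimulus / Doses: 3 µM, single point / Timing: dye loading 75 min at 37 °C, then 30 min room temperature / Measured by: Fluo-8 intracellular calcium dye fluorescence, real-time kinetic reads / Controls: vehicle wells and EC80 agonist wells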
# OX1R antag-2 = OX1R (HCRTR1) antagonists, primary screen, fluorescence, CHO/OX1R cells, Fluo-8 calcium, orexin A; Orexin/Hypocretin receptor type 1 (Homo sapiens), O43613; Fluo-8 calcium fluorescence; inhibition, % at 5 µM; 330,000 tested, 0.43% active;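 active means inhibition above its plate's threshold, mean inhibition of all tested compounds on the plate plus 3 SD, cut at about 37% in these data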;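 further: 0% = orexin A challenge wells and 100% = SB-334867-A antagonist wells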
# TAAR1 agonist = human TAAR1 agonists, primary screen, Fluo-8 calcium fluorescence, CHO RD-HGA16 cells | Trace amine-associated receptor 1 (Homo sapiens), Q96RJ0 | vehicle wells 0%, saturating PEA agonist 100% | activation, % at 3 µM | 360,000 tested, 0.99% active;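 active means activation above the mean activation of all test compounds in the run plus 3 SD, cut at about 38% in these data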
#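 test system = CHO RD-HGA16 cells carrying human TAAR1 plus Gα16 | schedule = 17-24 h seeding, 75 min 37 °C dye, 30 min RT | compound dosing = 3 µM single concentration | control set = DMSO and PEA EC100 | replicates = n 1 | signal = Fluo-8 fluorescence, 5 s baseline then 140 s kinetic read | measure = percent activation vs PEA EC100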
# nonsel antag count = nonselective antagonists in TAAR1 counter-screen cells, counter-screen for hTAAR1 antagonist project, cell-based, fluorescence, calcium. shares compounds with TAAR1 antagonist. counterscreen cell line, antagonist mode. inhibition, % at 3 µM. 2,400 tested, 77% active. AID 651780, 2012; in the data active means inhibition above about 22%;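 further: CHO-Ga16 host cells stimulated with ATP at an EC80 level; 0% = agonist EC80 plus vehicle and 100% = vehicle without agonist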
# TAAR1 antag conf = human TAAR1 antagonists, retest of hits, confirmation, cell-based, fluorescence | shares compounds with TAAR1 antagonist | TAAR1-expressing cells, fluorescence antagonist read-out | 2,400 tested, 40% active | inhibition, % at 3 µM | AID 651785, 2012; in the data active means inhibition above about 49%;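 further: CHO-Ga16 host cells challenged with agonist PEA near its EC80; 0% = agonist at EC80 plus vehicle and 100% = vehicle with no agonist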
# Ga16 nonsel ag = calcium activation in Ga16-expressing cells, counter-screen for TAAR1 antagonist project, cell-based, fluorescence | agonist counterscreen | shares compounds with TAAR1 antagonist | activation, % at 3 µM | 2,400 tested, 18% active; in the data active means activation above about 12%;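 further: 0% = vehicle wells and 100% = saturating stimulus response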
# TAAR1 ag count = TAAR1 activation by candidate antagonists – cell-based, fluorescence, counter-screen for TAAR1 antagonist project | hTAAR1 cell line, agonist mode | shares compounds with TAAR1 antagonist | 2,400 tested, 2% active | activation, % at 3 µM | AID 651955, 2012; in the data active means activation above about 37%;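 further: CHO cells stably expressing TAAR1 with calcium dye readout; 0% = DMSO vehicle and 100% = full agonist response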
# * = called active by the depositor; · = no result shown. Hits are enriched below; roughly 4.5% of the tested compounds scored in any of these assays.
SMILES,GPR7 antagonist,CHO parental Ca,OX1R antag-1,TAAR1 antagonist,OX1R antag-2,TAAR1 agonist,nonsel antag count,TAAR1 antag conf,Ga16 nonsel ag,TAAR1 ag count
Cc1cc(Br)ccc1NC(=O)c1ccccc1-c1ccccc1,-7,-36,29,57*,-54,1,3,1,2,2
CSc1cccc(NC(=O)N2CCc3ccc(NC(=O)c4ccccn4)cc3C2)c1,8,-16,20,62*,-13,5,40*,45,9,5
Cc1ccnc(NC(=O)c2ccccc2[N+](=O)[O-])c1,-12,-19,16,-2,-9,4,·,·,·,·
CN[C@H]1C[C@H]2c3[nH]c4c(-c5ccc6c(c5)OCO6)cccc4c3CCN2C(=O)[C@H]1[C@H](C)O,·,·,·,38,·,5,·,·,·,·
Cc1cccc(C)c1NC(=O)C1CCN(S(C)(=O)=O)CC1,6,0,15,-12,-5,4,·,·,·,·
Cc1ccc(S(=O)(=O)N(CC(=O)N2CCCCC2)c2cccc(C)c2)cc1,-6,-23,42,6,-21,1,·,·,·,·
CCC(=O)N1Cc2cc(C(=O)Nc3nccs3)nc(-c3cccc(-c4ccccc4OC)c3)c2[C@@H]1CCO,·,·,·,73*,·,11,29*,46,8,6
COc1cccc(-c2cccc3c4c([nH]c23)[C@@H]2C[C@H]3[C@@H](C(=O)N2CC4)[C@H](C)ON3C)c1,·,·,·,53*,·,6,22*,36,5,9
Cc1cccc(-c2nnc(SCc3ccc(C#N)cc3)n2Cc2ccco2)c1,21,-13,4,30,4,2,·,·,·,·
COc1ccccc1/C=C/C(=O)NC(=S)NCC1CCCO1 (stereo not drawn),-12,-9,3,74*,-7,6,27*,52*,5,7
Cc1ccc(-c2ccc(/C=N/N3C(=O)C4C5C=CC(C6CC56)C4C3=O)o2)c([N+](=O)[O-])c1 (stereo not drawn),-9,-11,39,58*,-11,10,33*,43,10,7
CCCC(NCC(=O)Nc1cc(S(=O)(=O)N2CCOCC2)ccc1OC)c1ccccc1 (stereo not drawn),·,-9,0,-6,-8,6,·,·,·,·
Cc1ccc(Cl)cc1N1CCN(C(=O)CSc2nnc3n2C(C)(C)Cc2ccccc2-3)CC1,-12,77*,104*,60*,77*,19,44*,48,11,6
CC(=O)N(NC(=O)c1ccccc1Cl)C1CC(=O)N(c2ccc(C)cc2)C1=O (stereo not drawn),-9,-9,7,-8,-7,4,·,·,·,·
Cc1nc(SCc2nc3ccc(C(=O)c4ccccc4)cc3[nH]2)c2oc3ccccc3c2n1,·,-18,31,25,27,10,·,·,·,·
COc1ccc(C(=O)N2N=C(c3cccc(NS(C)(=O)=O)c3)CC2c2cccs2)cc1 (stereo not drawn),5,-3,9,61*,-19,13,31*,48,10,12
NC(=O)c1ccsc1NC(=O)CN1CCN(S(=O)(=O)c2ccccc2C(F)(F)F)CC1,·,·,·,89*,·,20,30*,65*,20*,34
CCCc1cc(=O)[nH]c(SCc2cc(=O)oc3cc(C)c(C(C)C)cc23)n1,-2,-6,6,103*,-2,-3,16,1,3,5
COc1cc(OC)cc(C(=O)Nc2cccc(NC(=O)c3cc(OC)cc(OC)c3)n2)c1,·,-11,27,75*,-6,14,27*,49*,8,5
CC(C)CC(NS(=O)(=O)OCC(Cl)(Cl)Cl)c1ccccc1 (stereo not drawn),-6,-11,32,86*,0,20,13,48,4,5
CCN(c1ccccc1)S(=O)(=O)c1ccc(Cl)c(C(=O)OCC(=O)c2[nH]c(C)c(C(C)=O)c2C)c1,-12,-15,22,63*,-22,0,21,27,2,4
CN(C)S(=O)(=O)n1cc(/C=C(\NC(=O)c2ccccc2Cl)C(=O)NCCCn2ccnc2)c2ccccc21,-2,-32,11,55*,-29,8,17,31,7,3
O=C(NCc1ccccc1)C(c1ccccc1)N(Cc1ccc2c(c1)OCO2)C(=O)Cc1cccs1 (stereo not drawn),-12,-19,48,80*,6,10,40*,59*,12*,8
COc1ccc(Nc2nc(-c3cccs3)nc3ccccc23)cc1S(=O)(=O)N1CCOCC1,·,4,40,71*,-5,15,30*,49*,10,7
COc1ccccc1C#Cc1cnc2c(c1)C(=O)N([C@H](C)CO)C[C@@H](C)[C@@H](CN(C)C(=O)c1ccc3c(c1)OCO3)O2,·,·,·,-15,·,0,·,·,·,·
CN(C)S(=O)(=O)n1cc(/C=C(\NC(=O)c2ccccc2Cl)C(=O)NCCN2CCOCC2)c2ccccc21,-9,-23,23,73*,-25,21,24*,44,11,12
CCCc1cc(C(=O)Nc2ccc(C(=O)c3ccccc3)cc2)n(C)n1,16,-8,21,72*,-16,-1,34*,55*,7,4
COc1ccc([C@@H]2CC=C(C(=O)O)[C@H](c3ccc(F)cc3)N2S(=O)(=O)c2ccccc2C)cc1,·,-18,35,-2,-26,5,·,·,·,·
COc1cccc(CN(C)C(=O)C(CCSC)NS(=O)(=O)c2ccc3c(c2)OCCO3)c1OC (stereo not drawn),·,-15,41,75*,-12,18,38*,63*,12*,14
O=C(c1ncc[nH]1)c1ccccc1C(=O)N1CCOCC1,1,-4,10,-9,6,4,·,·,·,·
